Test results as given in ChEMBL document CHEMBL1667850, “Indol-2-yl ethanones as novel indoleamine 2,3-dioxygenase (IDO) inhibitors” (Bioorg Med Chem, 2011).
pIC50, pKi: −log10 of the molar value. Activity calls are given as the source filed them. No cut-off for these calls is given here.

Columns and labels:
[1] = target: T1, Indoleamine 2,3-dioxygenase 1 (Homo sapiens, UniProt P14902); test: Inhibition of human IDO activity by spectrophotometry; conditions: for pIC50: read-out: IC50
Target sequence in this assay (P14902 whole entry): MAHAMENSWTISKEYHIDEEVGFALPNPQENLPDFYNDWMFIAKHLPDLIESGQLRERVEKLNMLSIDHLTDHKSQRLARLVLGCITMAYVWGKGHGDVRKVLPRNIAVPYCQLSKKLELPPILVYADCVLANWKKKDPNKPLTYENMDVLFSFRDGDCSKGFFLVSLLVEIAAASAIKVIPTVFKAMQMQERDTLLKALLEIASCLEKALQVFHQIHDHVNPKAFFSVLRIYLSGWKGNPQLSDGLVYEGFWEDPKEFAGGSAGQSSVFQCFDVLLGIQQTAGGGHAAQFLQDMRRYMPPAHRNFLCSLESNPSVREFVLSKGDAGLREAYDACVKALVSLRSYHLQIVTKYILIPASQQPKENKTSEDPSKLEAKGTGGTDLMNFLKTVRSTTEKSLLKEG

[2] = target: Indoleamine 2,3-dioxygenase 1 (Mus musculus) (UniProt P28776); test: Inhibition of mouse IDO expressed in mouse P815B cells assessed as tryptophan degradation at 20 uM; format: cell-based
How it was run: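 2×10^5 cells per well incubated overnight at 37 °C in HBSS with 80 μM L-Trp and 20 μM compound. Supernatant was acetonitrile-precipitated and analysed by HPLC for Trp (280 nm) and kynurenine (360 nm). Percent inhibition of Trp degradation and kynurenine production was calculated relative to maximal activity.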

[3] = target: T1, Indoleamine 2,3-dioxygenase 1; test: Inhibition of human IDO activity at 100 uM by spectrophotometry
How it was run: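 Recombinant N-His-tagged human IDO (Ala2–Gly403), expressed in E. coli BL21 AI and Ni-IMAC purified, 0.375 μg per well. Reaction in 50 mM phosphate pH 6.5 with 5 μM methylene blue, 40 mM ascorbate and 100 μM L-Trp, 60 min at room temperature. Stopped with 1 mM H2O2; change in OD320 read against a pre-enzyme baseline.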
Target sequence in this assay (P14902 whole entry, looked up): as the sequence (P14902 whole entry) above

[4] = target: T1, Indoleamine 2,3-dioxygenase 1; test: Inhibition of IDO
Target sequence in this assay (P14902 whole entry): as above

[5] = Cytotoxicity against mouse P815B cells at 20 uM by MTT assay; format: cell-based
How it was run: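 MTT viability on the cells left in wells after the 20 μM overnight IDO assay in HBSS at 37 °C. Culture medium (Iscove, 10% FCS, amino acids) and MTT were added for 3–4 h at 37 °C. Formazan was dissolved in SDS/DMF overnight at 37 °C and read at 570/650 nm.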

Sequence of Indoleamine 2,3-dioxygenase 1 (Mus musculus) (P28776 whole entry, looked up): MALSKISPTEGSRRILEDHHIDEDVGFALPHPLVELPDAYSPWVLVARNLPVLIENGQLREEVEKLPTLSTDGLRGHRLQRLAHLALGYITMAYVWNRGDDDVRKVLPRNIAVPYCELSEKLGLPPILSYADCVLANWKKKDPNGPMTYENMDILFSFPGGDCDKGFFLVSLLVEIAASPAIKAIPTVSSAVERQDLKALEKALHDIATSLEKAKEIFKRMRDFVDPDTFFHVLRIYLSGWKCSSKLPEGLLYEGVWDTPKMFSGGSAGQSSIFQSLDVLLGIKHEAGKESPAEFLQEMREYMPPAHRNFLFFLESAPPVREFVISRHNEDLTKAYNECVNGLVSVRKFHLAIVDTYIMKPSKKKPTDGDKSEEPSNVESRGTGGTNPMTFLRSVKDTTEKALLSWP

| Structure (SMILES) | pIC50 [1] | inhibition [2] | other results |
| --- | --- | --- | --- |
| O=C(Nc1cccnc1)c1cc2ccccc2[nH]1 | 4.03 | inactive |  |
| O=C(Cc1cccnc1)c1cc2c(Cl)cc(Cl)cc2[nH]1 | 3.86 | inactive |  |
| COc1cccc2cc(C(=O)Cc3cccnc3)[nH]c12 | 4.09 | 6% |  |
| O=C(Cc1cccnc1)c1cc2cc(O)ccc2[nH]1 | 4.43 | inactive |  |
| O=C(Cc1cccnc1)c1cc2cc(Cl)ccc2[nH]1 | 4.61 | 24% |  |
| c1ccc2c(c1)[nH]c1cnccc12 [NORHARMANE] |  |  | pKi [4]: 3.92 |
| O=C(Cc1cccnc1)c1cc2c(O)cccc2[nH]1 | 4.08 | inactive |  |
| O=C(Cc1cccnc1)c1cc2cc(F)ccc2[nH]1 | 4.44 | 24% |  |
| COc1ccc2[nH]c(C(=O)Cc3cccnc3)cc2c1 | 4.31 |  |  |
| O=C(Cc1ccncc1)c1cc2ccccc2[nH]1 |  | inactive | IC50 [1]: Not Active |
| OC(Cc1cccnc1)c1cc2ccccc2[nH]1 (stereo not given) |  | inactive | IC50 [1]: Not Active |
| O=C(Cc1cccnc1)c1cc2c(F)cccc2[nH]1 | 3.82 | 12% |  |
| O=C(Cc1cccnc1)c1cc2cc([N+](=O)[O-])ccc2[nH]1 |  | inactive | IC50 [1]: Not Active |
| O=C(Cc1cccnc1)c1cc2ccccc2[nH]1 | 4.19 | 13% |  |
| O=C(Cc1cccnc1)c1cc2cc(Br)ccc2[nH]1 | 4.74 | inactive |  |

Now from value to compound, other results behind:

| pIC50 [1] | inhibition [2] | Structure (SMILES) | other results |
| --- | --- | --- | --- |
| 4.02 | inactive | O=C(Cc1cccnc1)c1cc2cc(-c3ccccc3)ccc2[nH]1 |  |
| 4.47 | inactive | Cn1c(C(=O)Cc2cccnc2)cc2ccccc21 |  |
|  | 25% | O/N=C(/Cc1cccnc1)c1cc2ccccc2[nH]1 | inhibition [3]: 19.4% |
| 4.88 | 12% | O=C(Cc1cccnc1)c1cc2cc(OC(F)(F)F)ccc2[nH]1 |  |
| 4.54 | inactive | O=C(Cc1ccccc1)c1cc2ccccc2[nH]1 |  |
| 4.35 |  | COc1cc(OC)c2cc(C(=O)Cc3cccnc3)[nH]c2c1 | Activity [5]: Toxic |
| 4.24 | inactive | COc1cccc2[nH]c(C(=O)Cc3cccnc3)cc12 |  |
| 4.06 | 21% | Cc1ccc2[nH]c(C(=O)Cc3cccnc3)cc2c1 |  |
|  | inactive | O=C(Cc1cccnc1)c1[nH]c2ccccc2c1Br | IC50 [1]: Not Active |
|  | inactive | COc1ccc2[nH]c(C(=O)Cc3cccnc3)cc2c1OCc1ccccc1 | IC50 [1]: Not Active |
| 4.58 | inactive | O=C(Cc1cnccn1)c1cc2ccccc2[nH]1 |  |
|  | inactive | c1cncc(CCc2cc3ccccc3[nH]2)c1 | IC50 [1]: Not Active |
| 4.20 | 11% | COc1ccc2[nH]c(C(=O)Cc3cccnc3)cc2c1O |  |
| 4.43 | 10% | O=C(Cc1ccccn1)c1cc2ccccc2[nH]1 |  |
| 4.37 | inactive | O=C(Cc1cccnc1)c1cc2ccc(F)cc2[nH]1 |  |
| 3.85 | inactive | CC(C(=O)c1cc2ccccc2[nH]1)c1cccnc1 (stereo not given) |  |
